Source: PubChem BioAssay (several laboratories)
TbMetRS inhib: Trypanosoma brucei MetRS inhibition | purified T. brucei MetRS, ATP depletion, Kinase-Glo luminescence | inhibition, % at 11.9 µM | 360,000 compounds, 0.4% hits;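 active = inhibition above a per-plate cutoff of the control wells' mean inhibition plus 3 SD, cut at about 5.5% in these data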;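 also: 0% = DMSO wells median and 100% = median of wells with control inhibitor compound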
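Material – parasite MetRS enzyme · Medium – HEPES-MgCl2-KCl buffer plus DTT, spermine, BSA, pyrophosphatase · Reagent – ATP, methionine and E. coli bulk tRNA substrates · Times – 15 min enzyme-compound preincubation, 2 h reaction, 10 min detection, 25 °C · Measured by – luminescence of leftover ATP · Evaluation – percent inhibition relative to median high and low control wells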
NS3 helicase inh: HCV NS3 helicase inhibition; 290,000 compounds, 0.56% hits; NS3 helicase DNA unwinding, Cy5 molecular beacon fluorescence; inhibition, % at 10.9 µM;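 active = inhibition above the mean of all tested compounds plus 3 SD, set per campaign, cut at about 35% in these data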;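 also: 0% = DMSO wells and 100% = thioflavine S control wells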
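Assay system – hepatitis C virus NS3 helicase domain fragment enzyme · Buffer or medium – MOPS pH 6.5, MgCl2, DTT, Tween20, BSA · Reagent – Cy5/quencher beacon DNA duplex and ATP to start · Compound – single 10.9 µM dose · Timing – 1 h at 25 °C · Technique – Cy5 beacon fluorescence read at start and 1 h · Measure – % inhibition of unwinding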
HCV core dimer: blocks dimerization of HCV core protein | TR-FRET GST/Flag-core106 dimerization, 1536-well | inhibition, % at 5 µM | 300,000 compounds, 0.33% hits | AID 1899;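 active = inhibition above the mean of all tested compounds plus 3 SD, set per screening campaign, cut at about 45% in these data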
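Assay system: Tagged HCV core106 pair (GST and Flag) | Buffer or medium: KF-containing HEPES buffer, pH 7.45, DTT, CHAPS, BSA | Also added: Eu donor and XL665 acceptor anti-tag antibodies | Dosing: One concentration, 5 µM, in 0.5% DMSO | Timing: 4 h at 22.5 °C | Technique: TR-FRET 671 and 617 nm emission | Repeats: Singlicate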
Hep lipid drop: modulators of hepatic lipid droplet formation. AID 1656. 240,000 compounds, 0.4% hits. AML12 mouse hepatocytes, oleate lipid droplets, BODIPY imaging. inhibition, % at 6.5 µM;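 active = lipid droplet intensity inhibited by at least 50%, with more than 500 cells counted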
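Test system: AML12 hepatocytes (mouse); reagent: oleate loading, 100 µM; dosing: one dose, 6.5 µM compound; incubation: overnight exposure; signal: fluorescence imaging, 20x objective, two fields per well; read-out basis: % inhibition of corrected integrated BODIPY droplet signal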
NS3 hel confirm: confirmation of Hepatitis C virus NS3 helicase inhibitors | 1,600 compounds, 31% hits | inhibition, % at 10.9 µM | NS3 helicase DNA unwinding, Cy5 molecular beacon fluorescence | shares compounds with NS3 helicase inh;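 active = inhibition above the mean of all tested compounds plus 3 SD, cutoff set per campaign, cut at about 36% in these data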
FID counter trip: intercalator displacement, NS3 helicase counter-screen; shares compounds with NS3 helicase inh; DNA fluorescent intercalator displacement, fluorescence; inhibition, % at 7.9 µM; 1,600 compounds, 4% hits; AID 1945; in the data active = inhibition above about 37%;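 also: 0% = vehicle and 100% = reference compound; higher means more displacement of ethidium bromide from the DNA hairpin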
FID counter DR: displaces fluorescent intercalator from DNA, HCV helicase counter-screen | shares compounds with NS3 helicase inh | fluorescent intercalator displacement from DNA, fluorescence | IC50, µM | 120 tested, under 10 active; call rule not given here
Active calls of the source: *; i = inactive; ? = inconclusive; / = not tested or not shown. Rows were chosen to be rich in hits. Some 1.3% of all compounds tested hit in one or more screens of this group.

SMILES	TbMetRS inhib	NS3 helicase inh	HCV core dimer	Hep lipid drop	NS3 hel confirm	FID counter trip	others
COc1ccc(OC)c(NC(=O)CC(NC(C)=O)c2ccccc2)c1 (stereo not drawn)	-0.7	6.9	-1.9	-3.3	/	/
O=C(Nc1ccc(F)cc1)C(c1cccc(F)c1)N1CCN(C(=O)c2ccco2)CC1 (stereo not drawn)	-0.6	/	/	/	/	/
COCCCNC(=O)Cn1ccc(N)nc1=O	0.0	/	/	/	/	/
CC(C)[C@H](NS(=O)(=O)c1ccccc1F)C(=O)NC1CCCCC1	0.0	/	/	/	/	/
Fc1ccc(-[n+]2nc(Nc3ccccc3)sc2-c2cccc(Cl)c2Cl)cc1	-0.1	31.4	-29.7	-2.5	/	/
O=C(c1ccc2nc(-c3ccco3)c(-c3ccco3)nc2c1)N1CCN(c2ccccc2)CC1	-0.4	41.0*	24.8	16.3	64.8*	-15.1	FID counter DR=>79.4
Cc1ccc(C)n1N1C(=O)/C(=C\c2ccc(Cl)cc2)SC1=S	-1.1	42.7*	0.6	/	-6.3	7.5
Cn1cccc1Cc1nnc(SCC(=O)Nc2cccc(F)c2)n1CCc1ccccc1	-0.4	41.7*	2.8	2.9	-5.6	-26.6
C1CCCN(c2nc3nonc3nc2N2CCCCCC2)CC1	-1.3	-4.4	2.9	0.2	/	/
CCC1=Nc2cc(C(=O)NCc3ccco3)ccc2Sc2ccc(Cl)cc21	0.2	36.9*	58.5*	?	-1.7	-45.7
Cc1ccc2nc(SCC(=O)Nc3ccc4[nH]c(=O)[nH]c4c3)[nH]c2c1	1.1	/	/	/	/	/
C[C@@H]1CN([C@@H](C)CO)S(=O)(=O)c2ccc(Br)cc2O[C@@H]1CN(C)Cc1cccnc1	-1.1	/	/	/	/	/
N#Cc1ccc(-c2ccco2)nc1SCC(=O)c1ccc(Cl)cc1	1.4	37.8*	7.8	24.0	11.5	13.6
O=C(NCc1ccccc1)C1=C[C@@H](c2csc3ccccc23)C[C@@H](OCCCCO)O1	/	0.4	4.8	-10.6	/	/
COc1c(C)cc(C(O)c2ncc(-c3ccccc3C)[nH]2)cc1C (stereo not drawn)	0.1	/	/	/	/	/
CCOc1ccc(CCNC(=O)C2CC(C)=CCC2C(=O)O)cc1OCC (stereo not drawn)	-0.6	12.9	-30.5	-0.6	/	/
Cc1ccc(C)c(-c2nnc(NC(=O)Cc3ccc(F)cc3)o2)c1	0.4	42.3*	-13.2	-0.9	-12.8	0.9
Cc1cccc(N=C2NC(=O)S/C2=C\c2ccco2)c1	-0.7	37.2*	-6.1	-5.7	0.1	19.9
CNC(=O)Cn1ncc2c(C)n(Cc3ccc(C)cc3)c(C)c2c1=O	-0.1	-0.5	2.3	3.0	/	/
CCOc1ccc(NC(=O)c2cc3cc4ccc(C)cc4nc3o2)cc1	/	46.6*	3.8	-7.6	-16.8	-1.3
Cc1ccc(C2C=CC(C#N)=CN2Cc2ccccc2)cc1 (stereo not drawn)	-0.4	/	/	/	/	/
COc1cccc(CSc2nc3ccccc3[nH]2)c1	-0.5	-5.8	7.0	-0.2	/	/
CCOc1ccccc1-c1c2cc(O)c(=O)cc-2oc2cc(O)c(O)cc12	-0.1	52.3*	/	-5.2	93.8*	i
Cc1ccc(-c2nc(=S)c3c(n2Cc2ccco2)CCCC3)cc1	-0.3	40.8*	/	-42.1	18.3	-2.2
Cc1sc(NC(=O)/C=C/C(=O)O)c(C(N)=O)c1-c1ccc(C(C)(C)C)cc1	-1.1	36.5*	8.6	14.5	59.5*	-13.8
SMILES	TbMetRS inhib	NS3 helicase inh	HCV core dimer	Hep lipid drop	NS3 hel confirm	FID counter trip	others
COc1ccc(-c2cc(-c3ccc(O)cc3)nc(N)c2C#N)cc1	-0.3	11.1	7.1	12.0	/	/
CC1CCCN(C2(O)C(=O)Nc3ccc(Cl)cc32)C1 (stereo not drawn)	-0.3	1.9	-2.8	/	/	/
COc1cc(CC(CC(=O)O)CC(C)OCc2ccccc2)cc(OC)c1 (stereo not drawn)	-0.4	38.6*	-7.9	-2.4	-12.3	-41.4
CCOC(=O)COc1cc(N)c(Cl)cc1Cl	0.4	3.6	6.5	-8.3	/	/
COc1ccc2c(c1)CCN1C2CCN2C(=O)CCC21 (stereo not drawn)	-1.1	1.2	-3.2	3.0	/	/
O=C(Cn1cnc2ccccc21)Nc1ccc(C(=O)O)cc1	-0.4	0.6	-2.8	5.7	/	/
c1ccc(CSc2nnc(NC3=NCCCCC3)s2)cc1	-0.3	-15.4	0.9	/	/	/
O=C(Nc1nc(-c2ccco2)c(-c2ccco2)s1)C1CC(=O)N(c2ccc3c(c2)OCCO3)C1 (stereo not drawn)	-2.0	39.8*	31.5	5.6	72.2*	27.9	FID counter DR=>79.4
CCOC(=O)C[C@@H]1OC[C@H](C)N1S(=O)(=O)c1ccc(C)cc1	-0.8	/	/	/	/	/
Cc1ccc(C2C(C(=O)c3cc4ccccc4o3)=C(O)C(=O)N2c2cc(C)on2)cc1 (stereo not drawn)	-0.3	64.7*	0.3	4.2	122.8*	-23.7	FID counter DR=>79.4
CCOc1ccc(/C=c2\sc3nc(-c4ccco4)nn3c2=O)cc1OCC	-1.0	37.8*	70.3*	-5.3	47.0*	-27.4	FID counter DR=>79.4
COCCNC(=O)c1cc2sccc2n1C	-0.9	1.1	-1.1	10.5	/	/
COc1cccc(NC(=O)CNC(=O)[C@@H]2Cc3ccccc3CN2C(=O)OC(C)(C)C)c1	0.1	0.0	8.5	4.6	/	/
CCC/C=N/NC(=O)c1cccc(Br)c1	-0.9	-1.6	1.2	-7.4	/	/
COc1cc(NC(=O)CCNS(=O)(=O)c2cc(Br)cnc2N)cc(OC)c1	0.0	-3.6	-8.3	-14.5	/	/
O=c1cc2oc3cc(O)c(O)cc3c(-c3ccccc3O)c-2cc1O	0.8	51.4*	/	-14.1	101.9*	-76.1
O=C(NNC(=O)c1cc2ccccc2cc1O)Nc1ccccc1F	0.2	45.8*	-10.9	13.4	-7.5	-3.8
COC(=O)c1cc(N=Cc2c(O)c3ccccc3oc2=O)cc(C(=O)OC)c1	-1.6	40.3*	-7.9	-1.6	4.2	10.2
CC(C)CSC1=NSC2=NC(=O)/C(=C\c3cccs3)C(=N)N12	-0.7	37.2*	-2.2	/	53.1*	11.6
O=S1(=O)CCOCCCN1Cc1ccccc1F	-0.2	-7.3	-8.4	-0.8	/	/
Cc1ccc(C(=O)N/N=C\c2ccc(Br)o2)o1	-0.8	-0.5	-1.7	/	/	/
CCc1nc(OCc2ccco2)c2sc3nc4c(cc3c2n1)COC(C)(C)C4	-0.2	47.9*	14.3	1.0	-13.8	-17.7
O=C(C=C1SCCS1)/C=C/c1ccco1	-0.9	38.2*	31.9	/	34.4	2.8
COc1cc2c(cc1C1C(C#N)=C(N)OC3=C1C(=O)CC(C)(C)C3)OCO2 (stereo not drawn)	-0.5	-14.3	1.7	-0.1	/	/
COc1ccc(OC)c(-c2c3cc(O)c(=O)cc-3oc3cc(O)c(O)cc23)c1	2.5	43.9*	38.6	27.9	86.7*	i
